In ChEMBL document CHEMBL3774372, “Design, physico-chemical properties and biological evaluation of some new N-[(phenoxy)alkyl]- and N-{2-[2-(phenoxy)ethoxy]ethyl}aminoalkanols as anticonvulsant agents” (Bioorg Med Chem, 2016):

Key:
Rattus norvegicus [1] = experiment: Neurotoxicity in rat at 30 mg/kg, ip after […] by rotarod test; type: toxicity, organism-based; settings: in vivo
Rattus norvegicus [2] = experiment: Neurotoxicity in rat at 30 mg/kg, ip after 0.5 hrs by rotarod test; type: toxicity, organism-based; settings: in vivo
Rattus norvegicus [3] = experiment: Neurotoxicity in rat at 30 mg/kg, ip after 1 hr by rotarod test; type: toxicity, organism-based; settings: in vivo
Rattus norvegicus [4] = experiment: Neurotoxicity in rat at 30 mg/kg, ip after 2 hrs by rotarod test; type: toxicity, organism-based; settings: in vivo
Rattus norvegicus [5] = experiment: Neurotoxicity in rat at 30 mg/kg, ip after 4 hrs by rotarod test; type: toxicity, organism-based; settings: in vivo
Rattus norvegicus [6] = experiment: Neurotoxicity in rat at 30 mg/kg, po after […] by rotarod test; type: toxicity, organism-based; settings: in vivo
Rattus norvegicus [7] = experiment: Neurotoxicity in rat at 30 mg/kg, po after 0.5 hrs by rotarod test; type: toxicity, organism-based; settings: in vivo
Rattus norvegicus [8] = experiment: Neurotoxicity in rat at 30 mg/kg, po after 1 hr by rotarod test; type: toxicity, organism-based; settings: in vivo
Rattus norvegicus [9] = experiment: Neurotoxicity in rat at 30 mg/kg, po after 2 hrs by rotarod test; type: toxicity, organism-based; settings: in vivo
Rattus norvegicus [10] = experiment: Neurotoxicity in rat at 30 mg/kg, po after 4 hrs by rotarod test; type: toxicity, organism-based; settings: in vivo
Mus musculus [11] = experiment: Neurotoxicity in mouse at 30 mg/kg, ip after 2 hrs by rotarod test; type: toxicity, organism-based; settings: in vivo
Mus musculus [12] = experiment: Neurotoxicity in mouse at 30 mg/kg, ip after 0.5 hrs by rotarod test; type: toxicity, organism-based; settings: in vivo
In short: (§1)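 Mice were dosed ip with compound suspended in 0.5% methylcellulose. Rotarod: a 1 in. knurled rod turning at 6 rpm. Neurotoxicity was scored as failure to stay on the rod for at least 1 min in each of three trials. Results are given as the number of animals affected out of the number tested.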

Mus musculus [13] = experiment: Neurotoxicity in mouse at 30 mg/kg, ip after 4 hrs by rotarod test; type: toxicity, organism-based; settings: in vivo; in short: as §1
Mus musculus [14] = experiment: Neurotoxicity in mouse at 100 mg/kg, ip after 0.5 hrs by rotarod test; type: toxicity, organism-based; settings: in vivo; in short: as §1
Mus musculus [15] = experiment: Neurotoxicity in mouse at 300 mg/kg, ip after 0.5 hrs by rotarod test; type: toxicity, organism-based; settings: in vivo; in short: as §1
[16] = target: Muscarinic acetylcholine receptor M5 (Homo sapiens, UniProt P08912); experiment: Displacement of [3H]4-DAMP from human recombinant muscarinic M5 receptor expressed in CHO cells; type: cell-based
[17] = Displacement of [3H]alpha,beta-MeATP from rat urinary bladder P2X receptor
Mus musculus [18] = experiment: Anticonvulsant activity in ip dosed mouse assessed as protection against maximal electric shock-induced seizures; type: functional, organism-based
In short: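 Compound suspended in 0.5% methylcellulose and given ip to mice; screening doses 30, 100 and 300 mg/kg, read at 0.25–4 h. Protection was defined as abolition of hindlimb tonic extension.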

[19] = Neurotoxicity in ip dosed mouse by rotarod test; type: toxicity, organism-based; settings: in vivo
Mus musculus [20] = experiment: Anticonvulsant activity in ip dosed mouse assessed as protection against maximal electric shock-induced seizures measured after […]; type: functional
Mus musculus [21] = experiment: Anticonvulsant activity in ip dosed mouse assessed as protection against subcutaneous pentylenetetrazol-induced seizures measured after […]; type: functional
[22] = Neurotoxicity in ip dosed mouse after […] by rotarod test; type: toxicity, organism-based; settings: in vivo
[23] = target: 5-hydroxytryptamine receptor 2B (Homo sapiens, UniProt P41595); experiment: Displacement of [125I](+/-)DOI from human recombinant 5-HT2B receptor expressed in CHO cells; type: cell-based
[24] = target: 5-hydroxytryptamine receptor 2C (Homo sapiens, UniProt P28335); experiment: Displacement of [3H][…] from human recombinant 5-HT2C receptor expressed in HEK293 cells; type: cell-based
[25] = […] from rat cerebral cortex Sodium channel site 2; type: tissue-based

Chain of Muscarinic acetylcholine receptor M5 (P08912 whole entry): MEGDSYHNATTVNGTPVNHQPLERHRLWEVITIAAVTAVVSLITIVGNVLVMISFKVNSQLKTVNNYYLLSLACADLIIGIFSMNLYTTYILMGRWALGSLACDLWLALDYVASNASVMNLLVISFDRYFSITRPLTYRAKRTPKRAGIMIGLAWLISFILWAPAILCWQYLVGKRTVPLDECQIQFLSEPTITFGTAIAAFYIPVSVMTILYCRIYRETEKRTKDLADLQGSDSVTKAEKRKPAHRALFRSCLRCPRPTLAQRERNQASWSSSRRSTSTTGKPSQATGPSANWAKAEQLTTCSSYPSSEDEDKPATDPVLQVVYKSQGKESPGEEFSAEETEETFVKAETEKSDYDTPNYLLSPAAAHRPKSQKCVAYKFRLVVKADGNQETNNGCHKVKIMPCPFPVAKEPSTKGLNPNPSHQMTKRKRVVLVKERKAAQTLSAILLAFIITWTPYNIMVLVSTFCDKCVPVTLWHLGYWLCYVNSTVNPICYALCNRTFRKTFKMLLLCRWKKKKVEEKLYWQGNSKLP
Chain of 5-hydroxytryptamine receptor 2B (P41595 whole entry): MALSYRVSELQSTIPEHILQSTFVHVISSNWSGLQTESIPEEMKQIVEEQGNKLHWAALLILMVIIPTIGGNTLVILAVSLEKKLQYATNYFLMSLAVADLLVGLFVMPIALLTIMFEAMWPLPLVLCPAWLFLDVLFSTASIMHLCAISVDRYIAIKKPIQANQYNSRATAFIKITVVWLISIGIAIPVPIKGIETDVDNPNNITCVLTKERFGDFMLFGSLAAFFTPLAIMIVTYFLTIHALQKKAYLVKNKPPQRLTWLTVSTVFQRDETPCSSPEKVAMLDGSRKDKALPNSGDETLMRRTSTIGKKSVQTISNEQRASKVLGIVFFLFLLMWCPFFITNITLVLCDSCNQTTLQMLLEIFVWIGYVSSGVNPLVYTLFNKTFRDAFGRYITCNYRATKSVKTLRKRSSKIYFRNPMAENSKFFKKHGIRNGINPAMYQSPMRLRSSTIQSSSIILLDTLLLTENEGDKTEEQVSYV
Chain of 5-hydroxytryptamine receptor 2C (P28335 whole entry): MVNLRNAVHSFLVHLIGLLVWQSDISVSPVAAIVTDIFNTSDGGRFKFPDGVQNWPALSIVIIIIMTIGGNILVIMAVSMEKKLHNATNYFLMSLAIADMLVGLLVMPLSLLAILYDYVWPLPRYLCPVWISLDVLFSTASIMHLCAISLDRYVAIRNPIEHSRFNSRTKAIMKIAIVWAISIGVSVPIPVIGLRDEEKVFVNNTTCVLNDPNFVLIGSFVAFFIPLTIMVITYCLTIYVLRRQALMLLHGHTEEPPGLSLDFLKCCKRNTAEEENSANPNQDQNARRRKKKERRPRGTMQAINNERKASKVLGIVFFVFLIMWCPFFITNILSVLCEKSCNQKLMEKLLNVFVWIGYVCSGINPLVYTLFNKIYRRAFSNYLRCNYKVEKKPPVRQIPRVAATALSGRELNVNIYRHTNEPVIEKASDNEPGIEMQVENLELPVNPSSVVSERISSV

Cc1cccc(C)c1OCCOCCN[C@@H](C)CO.Cl
Activity (Rattus norvegicus [1]): Non-toxic | Activity (Rattus norvegicus [2]): Non-toxic | Activity (Rattus norvegicus [3]): Non-toxic | Activity (Rattus norvegicus [4]): Non-toxic | Activity (Rattus norvegicus [5]): Non-toxic | Activity (Rattus norvegicus [6]): Non-toxic | Activity (Rattus norvegicus [7]): Non-toxic | Activity (Rattus norvegicus [8]): Non-toxic | Activity (Rattus norvegicus [9]): Non-toxic | Activity (Rattus norvegicus [10]): Non-toxic | Activity (Mus musculus [11]): Non-toxic | Activity (Mus musculus [12]): Non-toxic | Activity (Mus musculus [13]): Non-toxic | Activity (Mus musculus [14]): Non-toxic | Activity (Mus musculus [15]): Toxic

C[N+]1(C)CCC(OC(=O)C(c2ccccc2)c2ccccc2)CC1 [4-DAMP]
IC50 [16]: 0.32 nM

Nc1ncnc2c1ncn2[C@@H]1O[C@H](COP(=O)(O)CP(=O)(O)OP(=O)(O)O)[C@@H](O)[C@H]1O [DIPHOSPHOMETHYLPHOSPHONIC ACID ADENOSYL ESTER]
IC50 [17]: 1.9 nM

Cc1cccc(C)c1OCCN[C@H](C)CO
EC50 (Mus musculus [18]): 5.34 mg/kg | TD50 [19]: 29.5 mg/kg | ED50 (Mus musculus [20]): 5.34 mg/kg | ED50 (Mus musculus [21]): > 50 mg/kg | TD50 at […] [22]: 29.5 mg/kg

COc1cc(CC(C)N)c(OC)cc1I (racemic)
IC50 [23]: 2.5 nM

COc1cc(OC)c(C(=O)CCCCN2CCC3(CC2)NC(=O)NC3=O)cc1NS(=O)(=O)c1ccc(C(F)(F)F)cc1 [RS-102,221]
IC50 [24]: 1.5 nM

COc1ccc(C(=O)O[C@H]2CC[C@@]3(C)[C@@H]4CC[C@H]5[C@]6(O)C[C@H](O)[C@@]7(O)[C@@H](CN8C[C@@H](C)CC[C@H]8[C@@]7(C)O)[C@]6(O)C[C@@]53O[C@]24O)cc1OC [VERATRIDINE]
IC50 [25]: 4000 nM
